# Reference: ChEMBL document CHEMBL2057143, “Identification of a class of novel tubulin inhibitors” (J Med Chem, 2012)
# The source made the active and inactive calls. No cut-off for these calls is given here.
# Columns and labels:
# Bos taurus [1] = species on record: Bos taurus; assay: Inhibition of bovine brain tubulin polymerization after 20 mins by spectrophotometric analysis
# Tubulin (Homo sapiens) [2] = molecular target: T1, Tubulin (Homo sapiens) (UniProt P68371+Q9H4B7+P0DPH7+P68366+Q13509+Q71U36+P04350+Q3ZCM7+P07437+P68363+Q9BQE3+Q6PEY2+Q13885+Q9BVA1+Q9BUF5); assay: Inhibition of tubulin polymerization in human SKBR3 cells assessed as microtubule disorganization at 0.5 to 1 uM after 12 hrs by fluorescence microscopic analysis; assay type: cell-based; conditions: SK-BR-3
# Procedure, shortened: (§1)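 SKBR-3 cells in chamber slides were grown to 70% confluence, then treated with 0.5 or 1 μM compound for 12 and 24 h; untreated cells and 0.05 μM nocodazole served as controls. Cells were fixed in 4% paraformaldehyde, permeabilized with 0.2% Triton X-100 and blocked with 2% goat serum. They were stained with biotinylated anti-tubulin (1:200, overnight 4 °C) plus Alexa Fluor 488 streptavidin and imaged by fluorescence microscopy.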
# Tubulin (Homo sapiens) [3] = molecular target: T1, Tubulin (Homo sapiens); assay: Inhibition of tubulin polymerization in human SKBR3 cells assessed as decrease in microtubule density at 0.5 to 1 uM after 12 hrs by fluorescence microscopic analysis; assay type: cell-based; conditions: SK-BR-3; procedure, shortened: as §1
# Tubulin (Homo sapiens) [4] = molecular target: T1, Tubulin (Homo sapiens); assay: Inhibition of tubulin polymerization in human SKBR3 cells assessed as microtubule disorganization at 0.5 to 1 uM after 24 hrs by fluorescence microscopic analysis; assay type: cell-based; conditions: SK-BR-3; procedure, shortened: as §1
# Tubulin (Homo sapiens) [5] = molecular target: T1, Tubulin (Homo sapiens); assay: Inhibition of tubulin polymerization in human SKBR3 cells assessed as decrease in microtubule density at 0.5 to 1 uM after 24 hrs by fluorescence microscopic analysis; assay type: cell-based; conditions: SK-BR-3; procedure, shortened: as §1
# SK-BR-3 [6] = assay: Growth inhibition of human SKBR3 cells after 48 hrs by MTT assay; assay type: functional, cell-based; conditions: SK-BR-3, 48 h
# Procedure, shortened: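 Cells were seeded for 24 h, then exposed to a range of compound concentrations (DMSO ≤0.1% final) for 48 h. MTT (0.5 mg/mL) was added for 2 h, formazan was dissolved in DMSO and A570 read. Six replicates; IC50 from nonlinear regression.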
# [7] = molecular target: Heat shock protein beta-1 (Homo sapiens) (UniProt P04792); assay: Binding affinity to pure Hsp27 in human SKBR3 cell lysate at 2 uM after 1 hr by Western blot analysis; conditions: SK-BR-3
# Heat shock protein beta-1 (Homo sapiens), sequence (P04792 whole entry): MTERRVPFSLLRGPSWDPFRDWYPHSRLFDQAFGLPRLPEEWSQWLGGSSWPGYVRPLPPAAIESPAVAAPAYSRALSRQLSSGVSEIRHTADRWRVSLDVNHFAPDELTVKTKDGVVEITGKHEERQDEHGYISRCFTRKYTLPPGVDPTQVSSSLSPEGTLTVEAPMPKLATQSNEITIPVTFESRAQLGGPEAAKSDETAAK
# [8] = molecular target: Heat shock protein beta-1 (Homo sapiens) (UniProt P04792); assay: Inhibition of Hsp27 phosphorylation in human SKBR3 cells at 0.5 to 1 uM after 24 hrs by Western blot analysis; conditions: SK-BR-3
# SK-BR-3 [9] = assay: Binding affinity to alpha-tubulin in human SKBR3 cell lysate at 25 uM after 30 mins by mass spectrometric analysis; assay type: cell-free
# Procedure, shortened: (§2)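 SKBR-3 cells (1.0 × 10^7) were lysed in NP-40 buffer with protease inhibitors and sonicated. Lysate was incubated with biotinylated probe (25 μM final) for 1 h at room temperature, then with neutravidin resin for 30 min. After five binding-buffer washes, bound proteins were eluted with buffer containing compound at 25 and 50 μM. Resin was boiled in SDS buffer. Samples were run on SDS-PAGE and silver-stained; bands were trypsin-digested in-gel and analysed by LC-QTOF/MS.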
# SK-BR-3 [10] = assay: Binding affinity to beta-tubulin in human SKBR3 cell lysate at 25 uM after 30 mins by mass spectrometric analysis; assay type: cell-free; procedure, shortened: as §2
# [11] = molecular target: Heat shock protein beta-1 (Homo sapiens) (UniProt P04792); assay: Binding affinity to Hsp27 in human SKBR3 cell lysate at 25 uM after 30 mins by mass spectrometric analysis; assay type: cell-free; conditions: SK-BR-3; procedure, shortened: as §2
# SK-BR-3 [12] = assay: Binding affinity to pure alpha-tubulin in human SKBR3 cell lysate at 25 to 50 uM after 1 hr by Western blot analysis; assay type: cell-free
# Procedure, shortened: (§3)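 Pure proteins, 10 μM bovine brain tubulin or recombinant Hsp27, were tested in separate experiments. Each was incubated with 2 μM biotinylated probe for 1 h at room temperature, then with neutravidin resin for 30 min. After five washes with binding buffer, bound protein was eluted twice with buffer containing compound at 25 and 50 μM. Eluates and resin were denatured, run on SDS-PAGE, transferred to PVDF and probed with α-/β-tubulin or Hsp27 antibodies.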
# SK-BR-3 [13] = assay: Binding affinity to pure beta-tubulin in human SKBR3 cell lysate at 25 to 50 uM after 1 hr by Western blot analysis; assay type: cell-free; procedure, shortened: as §3
# [14] = molecular target: Heat shock protein beta-1 (Homo sapiens) (UniProt P04792); assay: Binding affinity to pure Hsp27 in human SKBR3 cell lysate at 25 to 50 uM after 1 hr by Western blot analysis; assay type: cell-free; conditions: SK-BR-3; procedure, shortened: as §3
# Bos taurus [15] = species on record: Bos taurus; assay: Binding affinity to bovine brain tubulin at 2 uM after 1 hr by SDS-PAGE analysis in preincubated with 10 uM colchicine
# Procedure, shortened: (§4)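 Bovine brain tubulin (10 μM) was preincubated with 10 μM colchicine or paclitaxel for 1 h at room temperature. It was then incubated with 2 μM biotinylated probe in binding buffer for 1 h at room temperature and loaded onto a neutravidin resin column for 30 min. The resin was washed five times with binding buffer, then twice with buffer containing compound (25, 50 μM). Eluates and resin were analysed by SDS-PAGE and Western blot with tubulin antibody.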
# Bos taurus [16] = species on record: Bos taurus; assay: Binding affinity to bovine brain tubulin at 2 uM after 1 hr by SDS-PAGE analysis in preincubated with 10 uM paclitaxel; procedure, shortened: as §4
# [17] = molecular target: Heat shock protein beta-1 (Homo sapiens) (UniProt P04792); assay: Induction of Hsp27 phosphorylation in human SKBR3 cells at 50 to 100 nM after 24 hrs by SDS-PAGE analysis; assay type: cell-based; conditions: SK-BR-3
# Procedure, shortened: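 SKBR-3 cells were treated for 24 h with 50 and 100 nM nocodazole, with compound or KRIBB3 run alongside. Lysates (50 μg protein) were separated on 12% SDS-PAGE and transferred to PVDF. Membranes were blocked 1 h and probed for pSer78 Hsp27, with total Hsp27 and actin as loading controls, then detected by HRP secondary and ECL.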
smiles,measurement,setting,value
Cc1ccc(C)c(COc2cc(NC(=O)c3ccc4c(c3)OCO4)ccc2N(C)S(C)(=O)=O)c1,inhibition,Bos taurus [1],Dose-dependent effect
same,inhibition,Tubulin (Homo sapiens) [2],Active
same,inhibition,Tubulin (Homo sapiens) [3],Active
same,inhibition,Tubulin (Homo sapiens) [4],Active
same,inhibition,Tubulin (Homo sapiens) [5],Active
CN(c1ccc(NC(=O)c2ccc3c(c2)OCO3)cc1OCc1ccccc1)S(C)(=O)=O,IC50,SK-BR-3 [6],62.9 µM
CCc1cc(-c2oncc2-c2ccc(OC)cc2)c(O)cc1OC,Activity,[7],Active
same,inhibition,[8],Active
Cc1ccc(C)c(COc2cc(NC(=O)c3ccc4c(c3)OCO4)ccc2N(CCCCCCNC(=O)CCCC[C@H]2SC[C@H]3NC(=O)N[C@H]32)S(C)(=O)=O)c1,Activity,SK-BR-3 [9],Active
same,Activity,SK-BR-3 [10],Active
same,Activity,[11],Active
same,Activity,SK-BR-3 [12],Active
same,Activity,SK-BR-3 [13],Active
same,Activity,[14],Active
same,Activity,Bos taurus [15],inactive
same,Activity,Bos taurus [16],Active
same,IC50,SK-BR-3 [6],2 µM
Cc1ccc(C)c(COc2cc(NC(=O)Cc3ccccc3)ccc2N(C)S(C)(=O)=O)c1,IC50,SK-BR-3 [6],121 µM
COC(=O)Nc1nc2cc(C(=O)c3cccs3)ccc2[nH]1,Activity,[17],Active
